Measured values taken from ChEMBL document CHEMBL3091382, “The chemical synthesis and cytotoxicity of new sulfur analogues of 2-methoxy-lysophosphatidylcholine” (Bioorg Med Chem Lett, 2013).

Key:
[1] = Cytotoxicity against mouse betaTC3 cells assessed as cellular membrane damage at 25 uM after 24 hrs by LDH release assay; format: cell-based; conditions: beta-tc3, 24 h
Procedure, shortened: (§1)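 βTC-3 insulinoma cells seeded at 10,000 per well and cultured 24 or 48 h, then exposed to compound for 24 h. LDH in the medium measured as a marker of membrane damage. Release expressed as percentage of that from cells given methanol alone. Mean ± SD, n = 4; significance taken at p < 0.05.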

[2] = Cytotoxicity against mouse betaTC3 cells assessed as cellular membrane damage at 10 uM after 24 hrs by LDH release assay; format: cell-based; conditions: beta-tc3, 24 h; procedure, shortened: as §1
[3] = Cytotoxicity against mouse betaTC3 cells assessed as cell viability at 25 uM after 48 hrs by MTT assay relative to control; format: cell-based, Beta-TC3; conditions: read-out: Activity
Procedure, shortened: (§2)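 βTC-3 insulinoma cells seeded at 10,000 per well and cultured 24 and 48 h before exposure to natural LPC species or 2-methoxy sulfur analogues at 10 or 25 µM. Incubation for 24 or 48 h. Viability measured by MTT colorimetric assay and expressed as % of untreated cells, mean ± SD of four independent experimental repeats.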

[4] = Cytotoxicity against mouse betaTC3 cells assessed as cell viability at 25 uM after 24 hrs by MTT assay relative to control; format: cell-based, Beta-TC3; conditions: read-out: Activity; procedure, shortened: as §2
[5] = Cytotoxicity against mouse betaTC3 cells assessed as cell viability at 10 uM after 48 hrs by MTT assay relative to control; format: cell-based, Beta-TC3; conditions: read-out: Activity; procedure, shortened: as §2
[6] = Cytotoxicity against mouse betaTC3 cells assessed as cell viability at 10 uM after 24 hrs by MTT assay relative to control; format: cell-based, Beta-TC3; conditions: read-out: Activity; procedure, shortened: as §2

Compound | Activity [1] | Activity [2] | viability at 48 h, 25 µM [3] | viability at 24 h, 25 µM [4] | viability at 48 h, 10 µM [5] | viability at 24 h, 10 µM [6]
CCCCCCCCCCCCCCCC(=O)OC[C@@H](O)COP(=O)([O-])OCC[N+](C)(C)C | 16.8% | Toxic | 20.1% | 29.7% | 59.8% | 73.1%
CCCCCCCCCCCCCCCCCC(=O)OC[C@@H](O)COP(=O)([O-])OCC[N+](C)(C)C | – | Toxic | 29.5% | 38.7% | 59.3% | 88.8%
CCCCCCCC/C=C\CCCCCCCC(=O)OC[C@@H](O)COP(=O)([O-])OCC[N+](C)(C)C | 9.04% | – | 68.5% | 81.1% | 93.4% | 130%
CCCCCCCCCCCCCC(=O)OCC(COP(=O)([S-])OCC[N+](C)(C)C)OC (mixture of isomers) | – | – | 41.1% | 73.7% | 101% | 112%
CCCCCCCCCCCCCCCCCC(=O)OCC(COP(=O)([S-])OCC[N+](C)(C)C)OC (mixture of isomers) | – | – | 50.9% | 82.9% | 61.4% | 90.3%
CCCCCCCCCCCC(=O)OCC(COP(=O)([S-])OCC[N+](C)(C)C)OC (racemic) | – | – | 71.1% | 90.7% | 106% | 90.2%
CCCCCCCCCCCCCCCC(=O)OCC(COP(=O)([S-])OCC[N+](C)(C)C)OC (racemic) | – | – | 44.2% | 60.4% | 87.7% | 105%
CCCCCCCC/C=C\CCCCCCCC(=O)OCC(COP(=O)([S-])OCC[N+](C)(C)C)OC (racemic) | – | – | 133% | 144% | 92.4% | 121%
CCCCCCCCCCCC(=O)OCC(COP(=S)([S-])OCC[N+](C)(C)C)OC (racemic) | – | – | 41.8% | 83.7% | 98.2% | 87.1%
CCCCCCCCCCCCCC(=O)OCC(COP(=S)([S-])OCC[N+](C)(C)C)OC (racemic) | – | – | 35.8% | 64.7% | 87.9% | 104%
CCCCCCCCCCCCCCCC(=O)OCC(COP(=S)([S-])OCC[N+](C)(C)C)OC (racemic) | – | – | 37.4% | 58.7% | 100% | 112%
CCCCCCCCCCCCCCCCCC(=O)OCC(COP(=S)([S-])OCC[N+](C)(C)C)OC (racemic) | – | – | 38.9% | 63.1% | 96.8% | 85.8%
CCCCCCCC/C=C\CCCCCCCC(=O)OCC(COP(=S)([S-])OCC[N+](C)(C)C)OC (racemic) | – | – | 112% | 111% | 95.9% | 90.5%
CCCCCCCCCCCC(=O)OC[C@@H](O)COP(=O)([O-])OCC[N+](C)(C)C [LYSOPHOSPHATIDYLCHOLINE] | 16.8% | – | 67.1% | 83% | 86.1% | 106%
CCCCCCCCCCCCCC(=O)OC[C@@H](O)COP(=O)([O-])OCC[N+](C)(C)C [LYSOPHOSPHATIDYLCHOLINE] | – | Toxic | 7.5% | 26.3% | 53.1% | 75.5%
